# Compound activity: PubChem, The Scripps Research Institute Molecular Screening Center
# HTRA1 inhibitor = HTRA1 serine protease inhibitors, primary screen, biochemical, fluorescence polarization, HTS; Q92743; inhibition, % at 5.96 µM; 340,000 tested, 0.5% active; recombinant HTRA1, FP-rhodamine activity-based probe; in the data active means inhibition above about 36%
# mABHD4 FP = ABHD4 inhibitors, primary screen, biochemical, fluorescence polarization, mouse; (Lyso)-N-acylphosphatidylethanolamine lipase (Mus musculus), Q8VD66; purified mABHD4, FP-Rh probe fluorescence polarization; inhibition, % at 8.92 µM; 370,000 tested, 0.54% active; AID 720543, 2013;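 active means inhibition exceeding the mean over every tested compound plus 3 SD, cut at about 30% in these data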
# Target sequence (Q8VD66 whole entry, looked up): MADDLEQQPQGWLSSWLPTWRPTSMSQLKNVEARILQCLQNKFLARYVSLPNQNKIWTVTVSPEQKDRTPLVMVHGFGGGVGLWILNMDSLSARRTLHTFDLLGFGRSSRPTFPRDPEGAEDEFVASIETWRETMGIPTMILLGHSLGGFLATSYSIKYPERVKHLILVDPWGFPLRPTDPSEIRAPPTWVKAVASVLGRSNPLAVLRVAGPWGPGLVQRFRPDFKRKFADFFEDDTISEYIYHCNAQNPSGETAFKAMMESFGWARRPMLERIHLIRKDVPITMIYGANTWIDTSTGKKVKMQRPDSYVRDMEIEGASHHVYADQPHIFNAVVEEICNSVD
#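 Test system: mABHD4 protein | Buffer or medium: HEPES pH 7.0 buffer, 150 mM NaCl, 0.01% Pluronic F-127 | Probe or stimulus: FP-Rh fluorescent activity-based probe, added after compound pre-incubation | Timing: Pre-incubation 45 min, probe exposure 60 min, at 25 °C | Technique: Fluorescence polarization, excitation 525 nm, emission 598 nm, BODIPY TMR filters | Repeats: Single well per compound (singlicate)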
# SIAE inh = human SIAE inhibitors, primary screen, biochemical, fluorescence polarization, FP-Rh probe, 1536-well HTS; Sialate O-acetylesterase (Homo sapiens), Q9HAT2; inhibition, % at 9.66 µM; SIAE FP-Rh probe binding; 370,000 tested, 0.69% active;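 active means inhibition above a cutoff: mean of compounds within the control limits plus 3 SD of those, cut at about 17% in these data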
# TCR CD3 inh = inhibitors of human TCR-CD3 interaction, primary screen, biochemical, fluorescence, TAMRA-labeled TCR probe; inhibition, % at 9.4 µM; 360,000 tested, 0.37% active; T-cell receptor (TCR); in the data active means inhibition above about 19%;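 further: recombinant mutant TCR 2C K166C tagged with TAMRA read by polarization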
# rCAG RNA binder = binders of r(CAG) RNA repeats, primary screen, biochemical, fluorescence. AID 651821, 2012. inhibition, % at 3 µM. r(CAG) RNA repeat, TO-PRO-1 dye displacement fluorescence. 370,000 tested, 1.3% active;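 active means inhibition above the plate cutoff, the mean of all test compounds on that plate plus 3 SD, cut at about 35% in these data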;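 further: higher means more dye released from RNA so lower well fluorescence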
# PRMT1 inh = PRMT1 methyltransferase inhibitors, primary screen, biochemical, fluorescence polarization. Protein arginine N-methyltransferase 1 (Homo sapiens), Q99873. recombinant PRMT1, activity-based probe fluorescence polarization. inhibition, % at 2.79 µM. 370,000 tested, 1.3% active. AID 652257, 2013;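 active means inhibition above about 21% made by adding two undisclosed values, limit read from the data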
# Target sequence (Q99873 whole entry, looked up): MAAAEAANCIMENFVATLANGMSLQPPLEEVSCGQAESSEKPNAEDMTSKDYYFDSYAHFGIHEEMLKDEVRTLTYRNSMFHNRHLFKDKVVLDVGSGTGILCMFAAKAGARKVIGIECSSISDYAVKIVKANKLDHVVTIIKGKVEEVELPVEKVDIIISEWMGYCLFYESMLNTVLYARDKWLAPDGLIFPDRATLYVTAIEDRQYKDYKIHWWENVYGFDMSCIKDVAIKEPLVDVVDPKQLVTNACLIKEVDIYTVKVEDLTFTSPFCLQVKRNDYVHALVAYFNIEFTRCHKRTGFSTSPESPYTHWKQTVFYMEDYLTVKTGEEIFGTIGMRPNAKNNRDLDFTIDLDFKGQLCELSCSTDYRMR
# rCAG binder conf = small molecules binding CAG repeat RNA – biochemical, fluorescence, confirmation. shares compounds with rCAG RNA binder. inhibition, % at 3 µM. r(CAG) RNA repeat, TO-PRO-1 dye displacement fluorescence. 4,300 tested, 70% active;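 active means inhibition above a per-plate cutoff, the mean inhibition of sample wells plus 3 SD, cut at about 35% in these data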;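 further: loss of TO-PRO-1 fluorescence as compound displaces dye from 1x1 AA loop RNA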
# DNA CAG counter = displacement of TO-PRO-1 from CAG DNA duplex, counter-screen for rCAG RNA repeat binder project, biochemical, fluorescence, TO-PRO-1 dye, d(CAG) DNA oligo; shares compounds with rCAG RNA binder; d(CAG) DNA oligo TO-PRO-1 dye displacement; inhibition, % at 3 µM; 4,300 tested, 94% active;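 active means inhibition above its plate's cutoff, the mean test-well inhibition plus 3 SD, cut at about 4.8% in these data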;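 further: hits displace the dye from DNA and so lower well fluorescence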
# DNA CAG DR = inhibitors of DNA CAG/GTC TO-PRO-1 complex, dose response, counter-screen for rCAG RNA repeat binder project, biochemical, fluorescence, TO-PRO-1 dye. shares compounds with rCAG RNA binder. DNA CAG/GTC duplex TO-PRO-1 dye displacement fluorescence. IC50, µM. 250 tested, 20% active. AID 686960, 2013; in the data active means IC50 below about 10 µM
# PRMT1 confirm = PRMT1 methyltransferase inhibitors, confirmation, biochemical, fluorescence polarization, triplicate; shares compounds with PRMT1 inh; AID 687036, 2013; 3,300 tested, 42% active; inhibition, % at 2.79 µM; recombinant His-PRMT1, activity-based probe fluorescence polarization;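 active means mean inhibition across replicates above the hit cutoff derived for the earlier primary screen, cut at about 22% in these data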
# ABHD4 confirm = ABHD4 inhibitors, retest, confirmation, biochemical, fluorescence polarization, mouse; shares compounds with mABHD4 FP; purified mABHD4, FP-Rh probe fluorescence polarization; inhibition, % at 8.92 µM; 1,800 tested, 55% active; AID 720658, 2013;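 active means mean inhibition across replicates above the hit cutoff set in the primary screen, cut at about 30% in these data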
# Numbers stand for hits; i = inactive; nt = no result given. An excerpt weighted towards active compounds, which were near 3.5% of everything screened.
SMILES,HTRA1 inhibitor,mABHD4 FP,SIAE inh,TCR CD3 inh,rCAG RNA binder,PRMT1 inh,rCAG binder conf,DNA CAG counter,ABHD4 confirm,others
N#CC1=C(N)n2c(s/c(=C\c3ccco3)c2=O)=C(C#N)C1c1ccco1 (stereo unspecified),i,31.7,i,i,53.8,41.0,37.6,18.0,i,DNA CAG DR=i;PRMT1 confirm=i
Cc1ccc2c(c1)C(CS(=O)(=O)NC1CCCC1)NC2 (stereo unspecified),nt,i,i,nt,i,i,nt,nt,nt,
C=CCSC1=N/C(=C\C=C\c2ccco2)C(=O)S1,i,64.1,i,i,57.6,44.5,45.4,21.2,i,DNA CAG DR=i
CCOC(=O)C1=C(N)n2c(s/c(=C/c3ccco3)c2=O)=C(C(=O)OC)C1c1ccco1 (stereo unspecified),i,39.1,i,i,56.7,35.9,i,14.4,i,PRMT1 confirm=i
Fc1cccc(F)c1/C=N/Nc1ccccn1,i,i,i,i,i,i,nt,nt,nt,
CCOc1ccc(S(=O)(=O)Nc2cc(SCC(=O)O)c(O)c3ccccc23)cc1,i,42.6,i,i,36.4,65.3,59.6,23.6,45.2,PRMT1 confirm=92.8
CC1CN(C(=S)Nc2ccc(Cl)cc2)CC(C)O1 (stereo unspecified),i,i,i,i,i,i,nt,nt,nt,
CC(=O)N1c2ccccc2Oc2cc3ccccc3cc21,i,i,i,i,i,i,nt,nt,nt,
O=C(O)c1[nH]c2ccccc2c1C(c1ccccc1)c1c(C(=O)O)[nH]c2ccccc12,i,31.8,i,i,70.4,i,47.1,14.8,38.2,
C=CCOC/C=C/C#CCN(Cc1ccc(OC)cc1OC)C(=O)Nc1ccccc1,nt,i,i,nt,i,i,nt,nt,nt,
O=C(COC(=O)c1ccccc1)Nc1ncc([N+](=O)[O-])s1,i,38.8,i,i,59.8,24.6,70.1,37.0,40.5,
Cc1ccc(S(=O)(=O)/N=C2/NC(=O)/C(=C\c3ccco3)S2)cc1,i,31.8,i,i,69.0,28.1,42.7,11.3,i,PRMT1 confirm=i
COC(=O)[C@]12C[C@H](CC(=O)NCc3cccc4ccccc34)C(=O)N(Cc3ccco3)C1=C[C@H](C(C)C)O[C@@H]2C1CC1,nt,i,i,nt,i,i,nt,nt,nt,
Cc1c(C(=O)O)cccc1-c1ccc(/C=N/Nc2ccc(Br)cc2)o1,i,34.6,i,i,50.1,i,64.4,21.5,41.6,
O=C(CSc1n[nH]c(=O)[nH]c1=O)Nc1ccc2c(c1)C(=O)c1ccccc1C2=O,i,38.2,i,i,39.9,i,42.8,17.4,56.1,
Clc1cccc(CNC2CCC23CCCCC3)c1 (stereo unspecified),nt,i,i,nt,nt,i,nt,nt,nt,
O=S(=O)(CC1NCCc2ccccc21)NCc1ccc(F)cc1 (stereo unspecified),nt,i,i,nt,i,i,nt,nt,nt,
COC(=O)[C@H]1C[C@@]2(C)c3ccccc3N(S(=O)(=O)c3ccccc3)[C@H]2N1,nt,i,i,nt,i,i,nt,nt,nt,
C=CCSC1=N/C(=C\c2cc(OCC)c(OC(C)=O)c([N+](=O)[O-])c2)C(=O)S1,i,36.7,i,i,40.6,28.4,61.0,19.8,84.9,PRMT1 confirm=i
CCOC(=O)Cc1cc(=O)n2[nH]cc(-c3cccc(Br)c3)c2n1,i,31.9,i,i,67.0,i,53.2,17.3,i,
O=C(Nc1nc2ccccc2s1)c1ccccc1,i,i,i,i,i,i,nt,nt,nt,
COc1ccc(C(=O)CSc2nnc(-c3cccc(Cl)c3)n2Cc2ccco2)cc1,nt,i,i,nt,i,i,nt,nt,nt,
C=CCOc1ccc(C(c2c(C(=O)O)[nH]c3ccccc23)c2c(C(=O)O)[nH]c3ccccc23)cc1,i,55.3,i,i,92.2,i,82.2,51.0,52.8,
C=CCNCc1ccc(OC)cc1OC,nt,i,i,nt,i,i,nt,nt,nt,
O=C(O)c1cccc(-c2ccc(/C=N/Nc3ccc([N+](=O)[O-])cc3)o2)c1,i,38.7,i,i,58.6,i,48.6,15.3,52.7,
SMILES,HTRA1 inhibitor,mABHD4 FP,SIAE inh,TCR CD3 inh,rCAG RNA binder,PRMT1 inh,rCAG binder conf,DNA CAG counter,ABHD4 confirm,others
CNC(=O)[C@@H](NC(=O)[C@H](CC(C)C)[C@H](O)C(=O)NO)C(C)(C)C,nt,i,i,nt,i,i,nt,nt,nt,
COc1ccc(S[C@]2(C(=O)N3CCN(c4ncccn4)CC3)CC(=O)N(C(=O)Nc3ccc(C)c(Cl)c3)[C@@H]2c2ccc(OC)cc2)cc1,nt,i,i,nt,i,i,nt,nt,nt,
O=C(O)c1ccc(N/N=C/c2ccc(-c3cccc(Cl)c3)o2)cc1,i,49.5,i,i,62.5,i,49.7,15.9,64.8,
CCn1c(=O)c(C(=O)NNS(=O)(=O)c2ccc(NC(=O)OC)cc2)c(O)c2ccccc21,i,i,i,i,i,i,nt,nt,nt,
CC(C(=O)O)N1C(=O)/C(=C/C=C/c2ccco2)SC1=S (stereo unspecified),i,37.1,i,i,83.2,56.2,79.1,41.4,i,
O=c1c2ccccc2n(Cc2ccno2)n1[C@@H](Cc1ccccc1)Cn1cc(-c2ccc(-c3ccccc3)cc2)nn1,nt,i,i,nt,i,i,nt,nt,nt,
CC(=O)Oc1cc2c3c(c1)/C(=C1/SC(=S)NC1=O)C(=O)N3C(C)(C)C=C2C,i,61.2,i,i,59.4,i,91.8,73.4,100.7,
COc1cc([N+](=O)[O-])cc(/C=N/NC(=O)C(C)Nc2cccc3ccccc23)c1O (stereo unspecified),i,33.3,i,i,79.2,i,66.7,30.1,38.9,
